Where a SMILES comes first, the peptide text is derived from it. Bridges are numbered along the chain shown (N, C = ends). [ ]: non-standard residue; d: D form. The star is where a group is joined. X1 = CC[C@H](C)CCCCC(=O)*; Dab = NCC[C@H](N)C(=O)O
Assays:
Complications = type: in vivo; details: number of patients (%)
Method in brief: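 ICU patients with severe pulmonary infection were given IV polymyxin B sulfate as an approx. 1 h drip (loading 15,000 U/Kg, then 20,000 U/Kg/d in two doses), either alone or with CVVH (35 ml/kg/h, blood flow 200 ml/min). The incidence of skin pigmentation, nephrotoxicity and 28-day mortality was recorded per group, and the groups were compared.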

[1] = system: ventilator-associated pneumonia caused by multidrug-resistant bacteria; assay: Evaluation of clinical efficacy; type: in vivo, patients; details: control group (polymyxin B alone), n = 28
[2] = control group (polymyxin B alone), n = 28
[3] = observation group (polymyxin B + CRRT), n = 7

CC[C@H](C)CCCCC(=O)N[C@@H](CCN)C(=O)N[C@H](C(=O)N[C@@H](CCN)C(=O)N[C@H]1CCNC(=O)[C@H]([C@@H](C)O)NC(=O)[C@H](CCN)NC(=O)[C@H](CCN)NC(=O)[C@H](CC(C)C)NC(=O)[C@@H](Cc2ccccc2)NC(=O)[C@H](CCN)NC1=O)[C@@H](C)O [polymyxin B] (X1-[Dab]T[Dab][Dab][Dab][dF]L[Dab][Dab]T; lactam 4-C)
28-day mortality (Complications; [2]): 8 (28.57)
Nephrotoxicity (Complications; [2]): 6 (21.43)
Skin pigmentation (Complications; [2]): 3 (10.71)
28-day mortality (Complications; [3]): 4 (57.14)
Nephrotoxicity (Complications; [3]): 1 (14.29)
Skin pigmentation (Complications; [3]): 2 (28.57)
response rate [1]: 50.00%
